Measurements: ChEMBL document CHEMBL4321862, “Application of Bivalent Bioisostere Concept on Design and Discovery of Potent Opioid Receptor Modulators” (J Med Chem, 2019)
Activity calls are given as the source filed them.

Assays:
[1] = molecular target: Mu-type opioid receptor (Mus musculus) (UniProt P42866); test: Agonist activity at recombinant mouse mu opioid receptor expressed in CHO cell membrane assessed as [35]-GTPgammaS binding incubated for […] by scintillation counting method relative to DAMGO
[2] = molecular target: Kappa-type opioid receptor (Mus musculus, UniProt P33534); test: Displacement of [3H]-[…] from mouse kappa opioid receptor expressed in CHO cells incubated for […] by competitive radioligand binding assay; type: cell-based
[3] = molecular target: Delta-type opioid receptor (Homo sapiens, UniProt P41143); test: Displacement of [3H]-[…] from human delta opioid receptor expressed in CHO cells incubated for […] by competitive radioligand binding assay; type: cell-based
Mu-type opioid receptor [4] = molecular target: T1, Mu-type opioid receptor (Mus musculus, UniProt P42866); test: Displacement of [3H]-Naloxone from mouse mu opioid receptor expressed in CHO cells incubated for […] by competitive radioligand binding assay; type: cell-based
[5] = Selectivity index, ratio of Ki for mouse kappa opioid receptor expressed in CHO cells to Ki for mouse mu opioid receptor expressed in CHO cells
[6] = Selectivity index, ratio of Ki for human delta opioid receptor expressed in CHO cells to Ki for mouse mu opioid receptor expressed in CHO cells
Mu-type opioid receptor [7] = molecular target: T1, Mu-type opioid receptor; test: Agonist activity at recombinant mouse mu opioid receptor expressed in CHO cell membrane assessed as [35]-GTPgammaS binding incubated for […] by scintillation counting method
Mus musculus [8] = test: Antinociceptive activity in Swiss Webster mouse assessed as increase in latency to tail withdrawal at 10 mg/kg, sc observed for 20 mins by warm water tail withdrawal assay; type: functional, organism-based
Outline: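 Male Swiss Webster mice, 25–30 g, n = 5 per group, baseline tail latency 2–4 s accepted. Compound given s.c. in saline or water. Tail immersed in 56 ± 0.1 °C water 20 min post-dose, 10 s cutoff. %MPE = [(test − control)/(10 − control)] × 100. Saline and morphine as controls.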

Mus musculus [9] = test: Inhibition of morphine-induced antinociceptive activity in Swiss Webster mouse assessed as decrease in latency to tail withdrawal at 10 mg/kg, sc administered 5 mins before morphine stimulation observed for 20 mins by warm water tail withdrawal assay; type: functional, organism-based
Outline: (§1)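 Male Swiss Webster mice, n ≥ 5, baseline latency 2–4 s. Test compound given s.c. 5 min before morphine 10 mg/kg. Tail immersion at 56 ± 0.1 °C 20 min after morphine, 10 s cutoff, %MPE per mouse.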

Mus musculus [10] = test: Inhibition of morphine-induced antinociceptive activity in subcutaneously dosed Swiss Webster mouse assessed as decrease in latency to tail withdrawal administered 5 mins before morphine stimulation observed for 20 mins by warm water tail withdrawal assay; type: functional; outline: as §1

SMILES | Emax [1] | Ki [2] | Ki [3] | Ki (Mu-type opioid receptor [4]) | Ratio Ki [5] | Ratio Ki [6] | EC50 (Mu-type opioid receptor [7]) | Activity (Mus musculus [8]) | inhibition (Mus musculus [9]) | AD50 (Mus musculus [10])
Cl.O=C(N[C@@H]1CC[C@@]2(O)[C@H]3Cc4ccc(O)c5c4[C@@]2(CCN3CC2CC2)[C@H]1O5)c1csc2ccccc12 | 29.9% | 0.48 nM | 18.6 nM | 0.14 nM | 3.4 | 133.21 | 0.37 nM | – | – | –
Cl.O=C(N[C@@H]1CC[C@@]2(O)[C@H]3Cc4ccc(O)c5c4[C@@]2(CCN3CC2CC2)[C@H]1O5)c1ccc2ccoc2c1 | 21.1% | 0.3 nM | 12.3 nM | 0.18 nM | 1.7 | 68.1 | 0.59 nM | Active | – | –
Cl.O=C(N[C@H]1CC[C@@]2(O)[C@H]3Cc4ccc(O)c5c4[C@@]2(CCN3CC2CC2)[C@H]1O5)c1cc2ccccc2s1 | 22.9% | 1.21 nM | 14.3 nM | 0.27 nM | 4.5 | 53 | 4.02 nM | – | – | –
Cl.O=C(N[C@H]1CC[C@@]2(O)[C@H]3Cc4ccc(O)c5c4[C@@]2(CCN3CC2CC2)[C@H]1O5)c1cc2ccccc2o1 | 34% | 1.67 nM | 35.9 nM | 0.44 nM | 3.8 | 81.6 | 5.52 nM | – | Active | 3.21 mg/kg
O=C(N[C@H]1CC[C@@]2(O)[C@H]3Cc4ccc(O)c5c4[C@@]2(CCN3CC2CC2)[C@H]1O5)c1cccc2ccoc12 | 12.9% | 5.12 nM | – | – | – | – | – | – | – | –
Cl.O=C(N[C@H]1CC[C@@]2(O)[C@H]3Cc4ccc(O)c5c4[C@@]2(CCN3CC2CC2)[C@H]1O5)c1ccc2ccsc2c1 | 18.1% | 3.72 nM | 22.3 nM | 0.28 nM | 13.3 | 79.6 | 3.01 nM | – | – | –
Cl.O=C(N[C@@H]1CC[C@@]2(O)[C@H]3Cc4ccc(O)c5c4[C@@]2(CCN3CC2CC2)[C@H]1O5)c1cccc2ccsc12 | – | 1.62 nM | 38.9 nM | 0.19 nM | 8.5 | 204.9 | 2.97 nM | – | – | –
Cl.O=C(N[C@@H]1CC[C@@]2(O)[C@H]3Cc4ccc(O)c5c4[C@@]2(CCN3CC2CC2)[C@H]1O5)c1ccc2sccc2c1 | 75.4% | 0.21 nM | 1.36 nM | 0.14 nM | 1.5 | 9.7 | 0.19 nM | Active | – | –
Cl.O=C(N[C@H]1CC[C@@]2(O)[C@H]3Cc4ccc(O)c5c4[C@@]2(CCN3CC2CC2)[C@H]1O5)c1ccc2occc2c1 | 17.7% | 4.23 nM | 29 nM | 0.35 nM | 12.1 | 82.9 | 3.72 nM | – | Active | 2.03 mg/kg
Cl.O=C(N[C@@H]1CC[C@@]2(O)[C@H]3Cc4ccc(O)c5c4[C@@]2(CCN3CC2CC2)[C@H]1O5)c1ccc2occc2c1 | 52.2% | 0.21 nM | 5.31 nM | 0.15 nM | 1.4 | 35.4 | 0.41 nM | Active | – | –
Cl.O=C(N[C@@H]1CC[C@@]2(O)[C@H]3Cc4ccc(O)c5c4[C@@]2(CCN3CC2CC2)[C@H]1O5)c1cc2ccccc2s1 | 59% | 0.2 nM | 1.39 nM | 0.14 nM | 1.4 | 9.9 | 0.24 nM | Active | – | –
Cl.O=C(N[C@@H]1CC[C@@]2(O)[C@H]3Cc4ccc(O)c5c4[C@@]2(CCN3CC2CC2)[C@H]1O5)c1cccc2occc12 | 23.6% | 0.8 nM | 70.5 nM | 0.17 nM | 4.7 | 415 | 0.59 nM | – | Active | 2.79 mg/kg
Cl.O=C(N[C@@H]1CC[C@@]2(O)[C@H]3Cc4ccc(O)c5c4[C@@]2(CCN3CC2CC2)[C@H]1O5)c1coc2ccccc12 | 43.2% | 0.3 nM | 10.3 nM | 0.13 nM | 2.3 | 79.2 | 0.47 nM | – | – | –
Cl.O=C(N[C@H]1CC[C@@]2(O)[C@H]3Cc4ccc(O)c5c4[C@@]2(CCN3CC2CC2)[C@H]1O5)c1csc2ccccc12 | 14.3% | 2.39 nM | 9.07 nM | 0.2 nM | 11.9 | 45.4 | 1.85 nM | – | – | –
Cl.O=C(N[C@H]1CC[C@@]2(O)[C@H]3Cc4ccc(O)c5c4[C@@]2(CCN3CC2CC2)[C@H]1O5)c1ccc2sccc2c1 | 18.9% | 2.19 nM | 11.9 nM | 0.39 nM | 5.6 | 30.4 | 2.47 nM | – | – | –
Cl.O=C(N[C@@H]1CC[C@@]2(O)[C@H]3Cc4ccc(O)c5c4[C@@]2(CCN3CC2CC2)[C@H]1O5)c1ccc2ccsc2c1 | 58.7% | 0.2 nM | 2.04 nM | 0.15 nM | 1.3 | 13.6 | 0.21 nM | Active | – | –
Cl.O=C(N[C@@H]1CC[C@@]2(O)[C@H]3Cc4ccc(O)c5c4[C@@]2(CCN3CC2CC2)[C@H]1O5)c1cc2ccccc2o1 | 64.5% | 0.23 nM | 1.94 nM | 0.16 nM | 1.4 | 12.1 | 0.39 nM | Active | – | –
Cl.O=C(N[C@@H]1CC[C@@]2(O)[C@H]3Cc4ccc(O)c5c4[C@@]2(CCN3CC2CC2)[C@H]1O5)c1cccc2sccc12 | 23.1% | 0.75 nM | 24 nM | 0.16 nM | 4.7 | 150.3 | 0.32 nM | – | – | –
Cl.O=C(N[C@H]1CC[C@@]2(O)[C@H]3Cc4ccc(O)c5c4[C@@]2(CCN3CC2CC2)[C@H]1O5)c1coc2ccccc12 | 18.7% | 3.37 nM | 16.8 nM | 0.27 nM | 12.5 | 62.3 | 1.57 nM | – | Active | 2.51 mg/kg
Cl.O=C(N[C@H]1CC[C@@]2(O)[C@H]3Cc4ccc(O)c5c4[C@@]2(CCN3CC2CC2)[C@H]1O5)c1ccc2ccoc2c1 | 30.5% | 1.66 nM | 30.7 nM | 0.29 nM | 5.7 | 105.8 | 2.23 nM | – | – | –
Cl.O=C(N[C@H]1CC[C@@]2(O)[C@H]3Cc4ccc(O)c5c4[C@@]2(CCN3CC2CC2)[C@H]1O5)c1cccc2sccc12 | 16.1% | 2.35 nM | 6.85 nM | 0.26 nM | 9 | 26.3 | 1.05 nM | – | – | –
